Consider ten compounds from ChEMBL document CHEMBL1123298, “Novel 1,3-bis(aryloxy)propanes as leukotriene D4 antagonists” (1986).

The subject of the assay is Cavia porcellus. Kind of assay: In vivo antagonistic activity against leukotriene D4 (LTD4) in guinea pig lung. The assay is classed as functional. The conditions noted are these: read-out: ID50 (the source's name). Put shortly:
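Drug in propylene glycol given iv 10 min before LTD4 400 ng/kg iv; controls received solvent. Lung overflow volume read at 5 min; ID50 by inverse prediction, common-slope parallel line assay, 3-fold doses, 2–6 animals/dose.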
As to `CCCc1c(NC(=O)C(=O)OCC)cccc1OCC(O)COc1ccc(C(C)=O)c(O)c1CCC` (stereo not given), the ED50 turned out to be 2.6 mg/kg. `CCCc1c(OCC(O)COc2cccc(NC(=O)C(=O)OCC(C)(C)C)c2C#N)ccc(C(C)=O)c1O` (stereo not given): the ED50 amounted to 0.461 mg/kg. As for `CCCc1c(OCCCOc2cccc(NC(=O)C(=O)OCC)c2)ccc(C(C)=O)c1O`, the ED50 stood at 1.09 mg/kg.

On to `CCCc1c(OCC(O)COc2cccc(NC(=O)CC(=O)OCC)c2C#N)ccc(C(C)=O)c1O` (stereo not given), for which the ED50 amounted to 0.64 mg/kg.

On to `CCCc1c(OCCCOc2cccc(NC(=O)C(=O)OCC)c2C#N)ccc(C(C)=O)c1O`, for which the ED50 worked out at 0.342 mg/kg. For `CCCc1c(OCCCOc2cccc(NC(=O)CCC(=O)OCC)c2C#N)ccc(C(C)=O)c1O`, the ED50 was found to be 1.77 mg/kg. For the compound `CCCc1c(OCC(O)COc2cccc(NC(=O)C(=O)OCC)c2C#N)ccc(C(C)=O)c1O` (stereo not given), the ED50 is 0.113 mg/kg. `CCCc1c(OCC(O)COc2cccc(NC(=O)C(=O)O)c2C#N)ccc(C(C)=O)c1O` (stereo not given): the ED50 was found to be 1.8 mg/kg. As for `CCCc1c(OCCCOc2cccc(NC(=O)CCC(=O)OCC)c2)ccc(C(C)=O)c1O`, the ED50 worked out at 1.28 mg/kg. With `CCCc1c(OCC(O)COc2ccc3c(=O)cc(C(=O)[O-])oc3c2CCC)ccc(C(C)=O)c1O.[Na+]` (stereo not given) [FPL-55712 SODIUM SALT], the ED50 stood at 0.153 mg/kg.
